Results as given in ChEMBL document CHEMBL4257584, “Sterol 14α-Demethylase Structure-Based Optimization of Drug Candidates for Human Infections with the Protozoan Trypanosomatidae” (J Med Chem, 2018).
The source made the active and inactive calls. The calls are words filed in the database; no cut-off is given here.

Tests used:
[1] = Maximum plasma concentration in BALB/c mouse at 25 mg/kg, po via gavage by […]; format: ADME, organism-based; set-up: dose 25 mg/kg, route oral
Method in brief: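 Single oral gavage dose of 25 mg/kg in BALB/c mice; blood sampled at 1, 2, 4, 6, 10, 16, 24 h. Plasma is diluted in PBS with ketoconazole internal standard, extracted with 80% acetonitrile, dried and redissolved. Analysed by reversed-phase HPLC with UV at 291/250 nm, 0.1 μM detection limit. Lifetime is time until undetectable.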

[2] = Drug uptake in BALB/c mouse lungs at 25 mg/kg, po via gavage measured after 4 hrs post dose by […]; format: ADME, organism-based, Lung; details: read-out: Drug uptake
Method in brief: (§1)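 BALB/c mice get a single oral gavage dose of 25 mg/kg; tissues are collected 4 h post-dose. About 100 mg tissue is diluted 5-fold in PBS and homogenized. Homogenate is extracted as for plasma (ketoconazole internal standard, acetonitrile extraction) and quantified by HPLC-UV at 291 nm, 0.1 μM detection limit, n=2.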

[3] = Half life in CD1 mouse liver microsomes at 1 uM preincubated for 5 mins followed by NADPH addition and measured by LC/MS/MS analysis; format: ADME, microsome
[4] = Intrinsic clearance in Sprague-Dawley rat liver microsomes at 1 uM preincubated for 5 mins followed by NADPH addition and measured after 45 mins by LC/MS/MS analysis; format: ADME, microsome; details: read-out: CLH
[5] = Half life in human liver microsomes at 1 uM preincubated for 5 mins followed by NADPH addition and measured by LC/MS/MS analysis; format: ADME, microsome
[6] = Half life in Sprague-Dawley rat liver microsomes at 1 uM preincubated for 5 mins followed by NADPH addition and measured by LC/MS/MS analysis; format: ADME, microsome
Mus musculus = assay: Drug metabolism in mouse plasma assessed as glucuronidation of the N-pyridinyl site formation at 25 mg/kg, po by HPLC analysis; format: ADME, organism-based; details: in vivo
[7] = Drug uptake in BALB/c mouse liver at 25 mg/kg, po via gavage measured after 4 hrs post dose by […]; format: ADME, organism-based; details: read-out: Drug uptake; method in brief: as §1
[8] = Hepatic clearance in Sprague-Dawley rat liver microsomes at 1 uM preincubated for 5 mins followed by NADPH addition and measured after 45 mins by LC/MS/MS analysis; format: ADME, microsome
Method in brief: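 Pooled liver microsomes at 0.5 mg/mL: human (mixed gender), male Sprague-Dawley rat, or male CD-1 mouse, with test compound at 1 μM, triplicate. In vitro t1/2 is scaled to CLint (45 mg microsomes/g liver; 45 g liver/kg scaling factor). CLhep uses well-stirred model with hepatic blood flow 21 (human), 70 (rat), 90 (mouse) mL/min/kg.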

[9] = Drug uptake in BALB/c mouse heart at 25 mg/kg, po via gavage measured after 4 hrs post dose by […]; format: ADME, organism-based; details: read-out: Drug uptake; method in brief: as §1
[10] = Drug uptake in BALB/c mouse brain at 25 mg/kg, po via gavage measured after 4 hrs post dose by […]; format: ADME, organism-based; details: read-out: Drug uptake; method in brief: as §1
[11] = Intrinsic clearance in human liver microsomes at 1 uM preincubated for 5 mins followed by NADPH addition and measured after 45 mins by LC/MS/MS analysis; format: ADME, microsome; details: read-out: CLH
[12] = Lipophilicity, log P of the compound; format: physicochemical; details: octanol/water
[13] = Hepatic clearance in human liver microsomes at 1 uM preincubated for 5 mins followed by NADPH addition and measured after 45 mins by LC/MS/MS analysis; format: ADME, microsome
[14] = Intrinsic clearance in CD1 mouse liver microsomes at 1 uM preincubated for 5 mins followed by NADPH addition and measured after 45 mins by LC/MS/MS analysis; format: ADME, microsome; details: read-out: CLH
[15] = Drug uptake in BALB/c mouse blood at 25 mg/kg, po via gavage measured after 4 hrs post dose by […]; format: ADME, organism-based; details: read-out: Drug uptake; method in brief: as §1
[16] = Drug uptake in BALB/c mouse spleen at 25 mg/kg, po via gavage measured after 4 hrs post dose by […]; format: ADME, organism-based; details: read-out: Drug uptake; method in brief: as §1
[17] = Hepatic clearance in CD1 mouse liver microsomes at 1 uM preincubated for 5 mins followed by NADPH addition and measured after 45 mins by LC/MS/MS analysis; format: ADME, microsome
[18] = biological target: Sterol 14-alpha demethylase (Trypanosoma cruzi (strain CL Brener)) (UniProt Q7Z1V1); assay: Inhibition of Trypanosoma cruzi Y CYP51 expressed in Escherichia coli using [3-3H]-eburicol as substrate after 60 mins by LC-MS analysis
Method in brief: (§2)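 Reconstituted reaction: 1 μM purified CYP51, 2 μM T. brucei NADPH-P450 reductase, 100 μM dilauroylphosphatidylcholine, isocitrate dehydrogenase/isocitrate regeneration, 50 mM K phosphate pH 7.2, 10% glycerol. [3-3H]sterol substrate at 50 μM final (eburicol for T. cruzi; obtusifoliol for T. brucei and L. infantum) with inhibitor at 1.1 μM final. Preincubate 60 s at 37 °C, start with 100 μM NADPH, run 60 min, EtOAc extraction. Gives % inhibition of 14α-demethylation, triplicate, mean ± SD.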

[19] = Drug uptake in BALB/c mouse heart at 25 mg/kg, po via gavage measured after 2 hrs post dose by LC-MS analysis; format: ADME, organism-based; details: in vivo
[20] = Drug uptake in BALB/c mouse brain at 25 mg/kg, po via gavage measured after 4 hrs post dose by LC-MS analysis; details: in vivo
[21] = biological target: Putative lanosterol 14-alpha-demethylase (Leishmania infantum) (UniProt A2TEF2); assay: Inhibition of Leishmania infantum CYP51 expressed in Escherichia coli using [3-3H]-obtusifoliol as substrate after 60 mins by LC-MS analysis; method in brief: as §2
[22] = Drug uptake in BALB/c mouse lungs at 25 mg/kg, po via gavage measured after 2 hrs post dose by LC-MS analysis; format: ADME, organism-based, Lung; details: in vivo
[23] = Drug uptake in BALB/c mouse intestine at 25 mg/kg, po via gavage measured after 2 hrs post dose by LC-MS analysis; format: ADME, organism-based; details: read-out: Drug uptake
[24] = Drug uptake in BALB/c mouse liver at 25 mg/kg, po via gavage measured after 2 hrs post dose by LC-MS analysis; format: ADME, organism-based; details: in vivo
[25] = Drug uptake in BALB/c mouse blood at 25 mg/kg, po via gavage measured after 2 hrs post dose by LC-MS analysis; format: ADME, organism-based; details: in vivo
[26] = biological target: Lanosterol 14-alpha-demethylase (Trypanosoma brucei brucei (strain 927/4 GUTat10.1)) (UniProt Q385E8); assay: Inhibition of Trypanosoma brucei […] CYP51 expressed in Escherichia coli using [3-3H]-obtusifoliol as substrate after 60 mins by LC-MS analysis; method in brief: as §2
[27] = Drug uptake in BALB/c mouse spleen at 25 mg/kg, po via gavage measured after 2 hrs post dose by LC-MS analysis; format: ADME, organism-based; details: in vivo

Sequence of Sterol 14-alpha demethylase (Trypanosoma cruzi (strain CL Brener)) (Q7Z1V1 whole entry, looked up): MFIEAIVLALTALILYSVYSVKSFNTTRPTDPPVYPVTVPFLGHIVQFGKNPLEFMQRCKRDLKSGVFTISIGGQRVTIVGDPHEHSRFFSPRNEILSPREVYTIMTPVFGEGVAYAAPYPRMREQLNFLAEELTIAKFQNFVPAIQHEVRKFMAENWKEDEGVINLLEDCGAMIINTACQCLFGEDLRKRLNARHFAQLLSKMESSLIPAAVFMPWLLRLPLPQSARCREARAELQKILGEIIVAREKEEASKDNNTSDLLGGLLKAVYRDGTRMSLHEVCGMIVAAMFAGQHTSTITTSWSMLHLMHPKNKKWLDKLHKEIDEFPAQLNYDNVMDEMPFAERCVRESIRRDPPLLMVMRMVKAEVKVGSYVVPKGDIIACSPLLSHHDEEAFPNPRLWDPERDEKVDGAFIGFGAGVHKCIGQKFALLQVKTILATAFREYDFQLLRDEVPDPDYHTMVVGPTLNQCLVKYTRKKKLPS
Sequence of Lanosterol 14-alpha-demethylase (Trypanosoma brucei brucei (strain 927/4 GUTat10.1)) (Q385E8 1-481): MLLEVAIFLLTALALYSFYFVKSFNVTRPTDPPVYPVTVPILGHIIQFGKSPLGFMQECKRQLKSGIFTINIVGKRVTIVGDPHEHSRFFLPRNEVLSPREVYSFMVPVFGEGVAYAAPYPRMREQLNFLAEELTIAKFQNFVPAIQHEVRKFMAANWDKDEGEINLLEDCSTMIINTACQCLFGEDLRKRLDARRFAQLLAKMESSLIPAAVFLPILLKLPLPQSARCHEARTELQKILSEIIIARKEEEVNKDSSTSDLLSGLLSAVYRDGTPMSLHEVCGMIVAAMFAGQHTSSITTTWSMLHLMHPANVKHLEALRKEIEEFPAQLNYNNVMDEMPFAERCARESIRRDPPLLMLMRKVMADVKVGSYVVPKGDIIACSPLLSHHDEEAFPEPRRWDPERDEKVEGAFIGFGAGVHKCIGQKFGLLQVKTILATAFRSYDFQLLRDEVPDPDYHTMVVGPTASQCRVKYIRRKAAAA
Sequence of Putative lanosterol 14-alpha-demethylase (Leishmania infantum) (A2TEF2 1-480): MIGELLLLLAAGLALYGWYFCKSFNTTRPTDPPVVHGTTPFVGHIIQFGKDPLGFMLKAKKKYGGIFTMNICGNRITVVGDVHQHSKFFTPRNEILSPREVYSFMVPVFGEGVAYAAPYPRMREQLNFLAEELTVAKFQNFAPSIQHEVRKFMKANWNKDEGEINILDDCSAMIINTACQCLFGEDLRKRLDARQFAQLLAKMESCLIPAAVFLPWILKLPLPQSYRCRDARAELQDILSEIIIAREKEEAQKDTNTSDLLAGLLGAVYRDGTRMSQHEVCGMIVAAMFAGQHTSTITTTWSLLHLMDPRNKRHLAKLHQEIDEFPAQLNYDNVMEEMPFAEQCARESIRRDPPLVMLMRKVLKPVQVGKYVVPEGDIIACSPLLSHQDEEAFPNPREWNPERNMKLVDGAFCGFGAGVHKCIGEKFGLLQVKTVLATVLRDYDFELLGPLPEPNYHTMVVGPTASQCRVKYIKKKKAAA

O=C(N[C@@H](Cn1ccnc1)c1ccc(-c2ccc(F)cc2)cc1Cl)c1ccc(-c2nnc(-c3ccncc3)o2)cc1
Cmax [1]: < 100 nM | concentration at 4 h [2]: 1000 nM | half-life at 1 µM ([3]; CD1, mouse, liver microsomes): 55 min | CLint scaled at 1 µM [4]: 52.3 mL/min/kg | half-life at 1 µM ([5]; liver microsomes): 53 min | half-life at 1 µM ([6]; Sprague-Dawley, liver microsomes): 54 min | Drug metabolism (Mus musculus): Metabolite_Detected | concentration at 4 h [7]: 400 nM | CLhep predicted at 1 µM [8]: 29.9 mL/min/kg | concentration at 4 h [9]: 100 nM | concentration at 4 h [10]: < 100 nM | CLint scaled at 1 µM [11]: 23.5 mL/min/kg | logP [12]: 5.27 | CLhep predicted at 1 µM [13]: 11.1 mL/min/kg | CLint scaled at 1 µM [14]: 99 mL/min/kg | concentration at 4 h [15]: < 100 nM | concentration at 4 h [16]: < 100 nM | CLhep predicted at 1 µM [17]: 47.1 mL/min/kg

CS(=O)(=O)c1ccc(-c2ccc([C@H](Cn3ccnc3)NC(=O)c3ccc(-c4nnc(-c5ccccc5)o4)cc3)c(Cl)c2)cc1
Cmax [1]: < 100 nM | inhibition [18]: inactive | concentration at 4 h [2]: < 100 nM | Drug uptake [19]: Not Active | t1/2 ([3]; mouse, microsomes, 1 µM): 43 min | Drug uptake [20]: Not Active | inhibition [21]: inactive | Drug uptake [22]: Not Active | CLint scaled at 1 µM [4]: 58.1 mL/min/kg | t1/2 ([5]; microsomes, 1 µM): 108 min | t1/2 ([6]; microsomes, 1 µM): 48 min | concentration at 2 h [23]: 130000 nM | Drug uptake [24]: Not Active | concentration at 4 h [7]: < 100 nM | CLhep predicted at 1 µM [8]: 31.7 mL/min/kg | concentration at 4 h [9]: < 100 nM | concentration at 4 h [10]: < 100 nM | CLint scaled at 1 µM [11]: 11.6 mL/min/kg | logP [12]: 4.39 | CLhep predicted at 1 µM [13]: 7.46 mL/min/kg | Drug uptake [25]: Not Active | inhibition [26]: inactive | CLint scaled at 1 µM [14]: 127 mL/min/kg | concentration at 4 h [15]: < 100 nM | Drug uptake [27]: Not Active | concentration at 4 h [16]: < 100 nM | CLhep predicted at 1 µM [17]: 52.6 mL/min/kg
